Substitutions are numbered along the chain they refer to. The source made the active and inactive calls. The rule behind the calls is not given here.
Legend:
[1] = target: T1, Tyrosine-protein phosphatase non-receptor type 11 (Homo sapiens) (UniProt Q06124); experiment: Mixed type inhibition of human wild-type full length SHP2 assessed as substrate [Et] at 10 uM using H-Glu-Phe-pTyr-Ala-Glu-Val-Gly-Arg-Ser-Pro-Pro-Asp-Pro-Ala-Lys as substrate by Lineweaver-Burk plot analysis (reference value: 0.029 uM)
T1 sequence (whole entry): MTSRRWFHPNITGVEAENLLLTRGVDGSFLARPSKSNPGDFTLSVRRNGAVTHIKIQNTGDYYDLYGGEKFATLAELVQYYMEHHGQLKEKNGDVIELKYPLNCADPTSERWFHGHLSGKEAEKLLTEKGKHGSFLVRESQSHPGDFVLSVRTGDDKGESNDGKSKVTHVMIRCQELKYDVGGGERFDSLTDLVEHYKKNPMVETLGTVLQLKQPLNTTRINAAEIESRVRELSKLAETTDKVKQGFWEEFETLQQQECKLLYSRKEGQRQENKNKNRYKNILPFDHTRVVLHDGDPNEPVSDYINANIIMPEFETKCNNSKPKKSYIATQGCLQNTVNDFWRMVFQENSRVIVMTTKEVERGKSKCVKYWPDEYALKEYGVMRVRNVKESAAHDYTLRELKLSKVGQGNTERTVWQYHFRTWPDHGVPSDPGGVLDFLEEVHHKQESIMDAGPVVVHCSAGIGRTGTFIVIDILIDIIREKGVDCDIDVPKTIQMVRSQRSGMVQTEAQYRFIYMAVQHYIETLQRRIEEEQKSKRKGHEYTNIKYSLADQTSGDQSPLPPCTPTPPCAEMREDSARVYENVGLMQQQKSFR

[2] = target: T1, Tyrosine-protein phosphatase non-receptor type 11 (Homo sapiens); experiment: Mixed type inhibition of human wild-type full length SHP2 assessed as substrate [Et] at 20 uM using H-Glu-Phe-pTyr-Ala-Glu-Val-Gly-Arg-Ser-Pro-Pro-Asp-Pro-Ala-Lys as substrate by Lineweaver-Burk plot analysis (reference value: 0.029 uM)
[3] = target: T1, Tyrosine-protein phosphatase non-receptor type 11 (Homo sapiens); experiment: Binding affinity to full length wild type GST-tagged SHP2 (unknown origin) luminescence spectrometry-based quenching assay
How it was run: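 Intrinsic fluorescence quenching of full-length WT GST-SHP2 held at 3.0 µM in 20 mM Tris-HCl pH 7.5 while compound concentration is increased. Excitation 295 nm, emission 360–500 nm. Compound-alone fluorescence subtracted; intensities are relative. Triplicates shown from one of three repeats.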

[4] = target: T1, Tyrosine-protein phosphatase non-receptor type 11 (Homo sapiens); experiment: Binding affinity to His-tagged SHP2 (unknown origin) assessed as melting temperature at 5 uM measured every 50 secs by thermal shift assay (reference value: 43.5 +/- 0.95 degC)
[5] = target: T1, Tyrosine-protein phosphatase non-receptor type 11 (Homo sapiens); experiment: Binding affinity to His-tagged SHP2 (unknown origin) assessed as melting temperature at 60 uM measured every 50 secs by thermal shift assay (reference value: 43.5 +/- 0.95 degC)
[6] = target: T2, Tyrosine-protein phosphatase non-receptor type 11 (Mus musculus) (UniProt P35235); experiment: Inhibition of SHP2 in mouse Ba/F3 cells assessed as reduction in IL3-stimulated AKT phosphorylation pretreated for 4 hrs followed by IL3 stimulation and measured after 5 to 60 mins by Western blot analysis; format: cell-based
T2 sequence (whole entry): T1 sequence (whole entry) with M450V, A550V, K590R
How it was run: (§1)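 Ba/F3 cells starved overnight in serum- and cytokine-free RPMI1640. Treated with 20 µM compound for 4 h, then IL-3 (2 ng/mL) for the indicated times. RIPA lysates (50 µg) immunoblotted for p-Erk, p-Akt, p-Jak2 and p-Stat5, then reprobed for total proteins. Representative of three experiments.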

[7] = target: T2, Tyrosine-protein phosphatase non-receptor type 11 (Mus musculus); experiment: Inhibition of SHP2 in mouse Ba/F3 cells assessed as reduction in IL3-stimulated JAK2 phosphorylation pretreated for 4 hrs followed by IL3 stimulation and measured after 5 to 60 mins by Western blot analysis; format: cell-based; how it was run: as §1
[8] = target: T2, Tyrosine-protein phosphatase non-receptor type 11 (Mus musculus); experiment: Inhibition of SHP2 in mouse Ba/F3 cells assessed as reduction in IL3-stimulated STAT5 phosphorylation pretreated for 4 hrs followed by IL3 stimulation and measured after 5 to 60 mins by Western blot analysis; format: cell-based; how it was run: as §1
[9] = system: NCI-H661; experiment: Growth inhibition of PTPN11 N58S mutant harboring human NCI-H661 cells after 48 hrs by cell proliferation-based assay; format: functional
How it was run: (§2)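 H661 (PTPN11 N58S/+) and H596 (WT PTPN11) lung cancer cells exposed to a concentration series for 48 h, DMSO as control. Cell number measured by One Solution proliferation assay. Triplicates from one of three repeated experiments.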

[10] = system: NCI-H661; experiment: Growth inhibition of human NCI-H661 cells after 48 hrs by cell proliferation-based assay; format: functional; how it was run: as §2
[11] = target: T1, Tyrosine-protein phosphatase non-receptor type 11 (Homo sapiens); experiment: Inhibition of wild type recombinant human SHP2 at 50 uM using H-Glu-Phe-pTyr-Ala-Glu-Val-Gly-Arg-Ser-Pro-Pro-Asp-Pro-Ala-Lys as substrate preincubated for 30 mins followed by substrate addition and measured after 30 mins by Malachite Green-reagent based assay
How it was run: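 Full-length SHP2 or SHP1 (0.1 µg) preincubated with compound 30 min at room temperature in 25 mM Tris-HCl pH 7.4, 50 mM NaCl, 5 mM DTT, 2.5 mM EDTA. Phospho-peptide substrate added to 50 µM final; 30 min at 30 °C. Released phosphate read by Malachite Green at OD620. IC50 from six concentrations; three experiments.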

[12] = target: T1, Tyrosine-protein phosphatase non-receptor type 11 (Homo sapiens); experiment: Ratio of IC50 for inhibition of recombinant full length human GST-tagged SHP2 PTP domain using pNPP as substrate pre-incubated for 15 mins before pNPP substrate addition and measured after 15 mins to IC50 for inhibition of wild type recombinant human SHP2 using H-Glu-Phe-pTyr-Ala-Glu-Val-Gly-Arg-Ser-Pro-Pro-Asp-Pro-Ala-Lys as substrate preincubated for 30 mins followed by substrate addition and measured after 30 mins by Malachite Green-reagent based assay
[13] = target: T1, Tyrosine-protein phosphatase non-receptor type 11 (Homo sapiens); experiment: Inhibition of human wild-type full length SHP2 at 20 uM using H-Glu-Phe-pTyr-Ala-Glu-Val-Gly-Arg-Ser-ProPro-Asp-Pro-Ala-Lys as substrate in presence of 0.001% Triton X

With `CCOc1cc(O)c(C(=O)/C=C/c2ccc(Cl)cc2Cl)cc1CN1CCC=C(n2c(=O)[nH]c3ccccc32)C1` the Activity [1] was 0.029 µM, the Activity [2] was 0.029 µM and the Activity [3] was “Dose-dependent effect”. For the same molecule, the Tm [4] was 46.3 °C, the Tm [5] was 48.2 °C and the inhibition [6] was “Dose-dependent effect”. For the same molecule, the inhibition [7] was “Dose-dependent effect”, the inhibition [8] was “Dose-dependent effect” and the “growth inhibition (GI)” value [9] was “Active”. For the same molecule, the “growth inhibition (GI)” value [10] was “Dose-dependent effect”, the inhibition [11] was “Active” and the Ratio IC50 [12] was > 2. The inhibition [13] was “Active”.

— ChEMBL document CHEMBL4422612, “Small Molecule Inhibitor that Stabilizes the Autoinhibited Conformation of the Oncogenic Tyrosine Phosphatase SHP2” (J Med Chem, 2019)
